Laboratory results from ChEMBL document CHEMBL5058577, “EUbOPEN Chemogenomics Library 2 (Multiplex)” (2022).

Test system: U2OS
Assay: Multiplex assay against U2OS
Type: toxicity, cell-based
Details: human
In short: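 Live cells carried four stains from seeding: Hoechst33342, BioTracker Green Microtubule Cytoskeleton Dye, MitoTracker Red and Annexin V Alexa Fluor 680. They were imaged on a CQ1 microscope at 37°C and 5% CO2 after compound addition. Using CellPathfinder machine-learning gating, cells were split into Hoechst high-intensity objects or normal cells, normal cells into healthy, pyknosed or fragmented nuclei, and pyknosed cells into mitotic or apoptotic; tubulin, mitochondrial-mass and membrane-permeability phenotypes are per cents of healthy-nucleus cells.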

[1] = 12 h, 1 µM, compound concentration 1 uM, replicate 1
[2] = 12 h, 1 µM, compound concentration 1 uM, replicate 2
[3] = 12 h, 10 µM, compound concentration 10 uM, replicate 1
[4] = 12 h, 10 µM, compound concentration 10 uM, replicate 2
[5] = 24 h, 1 µM, compound concentration 1 uM, replicate 1
[6] = 24 h, 1 µM, compound concentration 1 uM, replicate 2
[7] = 24 h, 10 µM, compound concentration 10 uM, replicate 1
[8] = 24 h, 10 µM, compound concentration 10 uM, replicate 2
[9] = 48 h, 1 µM, compound concentration 1 uM, replicate 1
[10] = 48 h, 1 µM, compound concentration 1 uM, replicate 2
[11] = 48 h, 10 µM, compound concentration 10 uM, replicate 1
[12] = 48 h, 10 µM, compound concentration 10 uM, replicate 2

## COCCn1c(C)c(C)s/c1=N\C(=O)C1C(C)(C)C1(C)C
[1]
  Population Apoptotic (%): 88%
  Population Fragmented Nuclei (%): 24%
  Population Healthy Nuclei (%): 69%
  Population Hoechst High Intensity Objects (%): 0%
  Population Membrane Permeable-Phenotype (%): 8%
  Population Mitochondria Different-Phenotype (%): 1%
  Population Mitotic Cells (%): 11%
  Population Normal (%): 99%
  Population Pyknosed Nuclei (%): 6%
  Population Tubulin-Different-Phenotype (%): 3%
  Total Cell Count: 271
[2]
  Population Apoptotic (%): 71%
  Population Fragmented Nuclei (%): 20%
  Population Healthy Nuclei (%): 74%
  Population Membrane Permeable-Phenotype (%): 11%
  Population Mitochondria Different-Phenotype (%): 3%
  Population Mitotic Cells (%): 28%
  Population Normal (%): 100%
  Population Pyknosed Nuclei (%): 5%
  Population Tubulin-Different-Phenotype (%): 5%
  Total Cell Count: 135
[3]
  Population Apoptotic (%): 73%
  Population Fragmented Nuclei (%): 33%
  Population Healthy Nuclei (%): 52%
  Population Hoechst High Intensity Objects (%): 2%
  Population Membrane Permeable-Phenotype (%): 10%
  Population Mitochondria Different-Phenotype (%): 4%
  Population Mitotic Cells (%): 26%
  Population Normal (%): 97%
  Population Pyknosed Nuclei (%): 13%
  Population Tubulin-Different-Phenotype (%): 5%
  Total Cell Count: 220
[4]
  Population Apoptotic (%): 80%
  Population Fragmented Nuclei (%): 20%
  Population Healthy Nuclei (%): 68%
  Population Hoechst High Intensity Objects (%): 0%
  Population Membrane Permeable-Phenotype (%): 9%
  Population Mitochondria Different-Phenotype (%): 3%
  Population Mitotic Cells (%): 20%
  Population Normal (%): 100%
  Population Pyknosed Nuclei (%): 11%
  Population Tubulin-Different-Phenotype (%): 4%
  Total Cell Count: 135
[5]
  Population Apoptotic (%): 89%
  Population Fragmented Nuclei (%): 18%
  Population Healthy Nuclei (%): 75%
  Population Hoechst High Intensity Objects (%): 0%
  Population Membrane Permeable-Phenotype (%): 5%
  Population Mitochondria Different-Phenotype (%): 3%
  Population Mitotic Cells (%): 10%
  Population Normal (%): 99%
  Population Pyknosed Nuclei (%): 6%
  Population Tubulin-Different-Phenotype (%): 2%
  Total Cell Count: 314
[6]
  Population Apoptotic (%): 83%
  Population Healthy Nuclei (%): 77%
  Population Membrane Permeable-Phenotype (%): 9%
  Population Mitotic Cells (%): 16%
  Population Pyknosed Nuclei (%): 3%
  Population Tubulin-Different-Phenotype (%): 4%
  Total Cell Count: 157
[7]
  Population Apoptotic (%): 80%
  Population Fragmented Nuclei (%): 28%
  Population Healthy Nuclei (%): 58%
  Population Hoechst High Intensity Objects (%): 1%
  Population Membrane Permeable-Phenotype (%): 8%
  Population Mitochondria Different-Phenotype (%): 8%
  Population Mitotic Cells (%): 19%
  Population Normal (%): 98%
  Population Pyknosed Nuclei (%): 12%
  Population Tubulin-Different-Phenotype (%): 2%
  Total Cell Count: 257
[8]
  Population Apoptotic (%): 88%
  Population Fragmented Nuclei (%): 21%
  Population Healthy Nuclei (%): 66%
  Population Membrane Permeable-Phenotype (%): 10%
  Population Mitochondria Different-Phenotype (%): 1%
  Population Mitotic Cells (%): 11%
  Population Tubulin-Different-Phenotype (%): 9%
  Total Cell Count: 141
[9]
  Population Apoptotic (%): 94%
  Population Fragmented Nuclei (%): 12%
  Population Healthy Nuclei (%): 79%
  Population Hoechst High Intensity Objects (%): 1%
  Population Membrane Permeable-Phenotype (%): 5%
  Population Mitochondria Different-Phenotype (%): 2%
  Population Mitotic Cells (%): 5%
  Population Normal (%): 98%
  Population Pyknosed Nuclei (%): 8%
  Population Tubulin-Different-Phenotype (%): 4%
  Total Cell Count: 459
[10]
  Population Apoptotic (%): 100%
  Population Fragmented Nuclei (%): 15%
  Population Membrane Permeable-Phenotype (%): 9%
  Population Mitochondria Different-Phenotype (%): 1%
  Population Mitotic Cells (%): 0%
  Population Pyknosed Nuclei (%): 4%
  Population Tubulin-Different-Phenotype (%): 5%
  Total Cell Count: 218
[11]
  Population Apoptotic (%): 81%
  Population Fragmented Nuclei (%): 22%
  Population Healthy Nuclei (%): 62%
  Population Hoechst High Intensity Objects (%): 2%
  Population Membrane Permeable-Phenotype (%): 11%
  Population Mitochondria Different-Phenotype (%): 4%
  Population Mitotic Cells (%): 18%
  Population Normal (%): 97%
  Population Pyknosed Nuclei (%): 14%
  Population Tubulin-Different-Phenotype (%): 5%
  Total Cell Count: 305
[12]
  Population Apoptotic (%): 96%
  Population Fragmented Nuclei (%): 15%
  Population Healthy Nuclei (%): 71%
  Population Hoechst High Intensity Objects (%): 1%
  Population Membrane Permeable-Phenotype (%): 4%
  Population Mitotic Cells (%): 4%
  Population Normal (%): 98%
  Population Pyknosed Nuclei (%): 12%
  Population Tubulin-Different-Phenotype (%): 2%
  Total Cell Count: 206
